The record followed here is ChEMBL document CHEMBL1800043, “(-)-Duryne and its homologues, cytotoxic acetylenes from a marine Sponge Petrosia sp” (J Nat Prod, 2011).

In this test the test system is HeLa. As to the kind of experiment: Cytotoxicity against human HeLa cells after 72 hrs by MTT assay. In kind it is functional, cell-based. The procedure, abridged:
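HeLa cells grown in DMEM with 10% FBS, 2 μg/mL gentamycin and 2 μg/mL antibiotic-antimycotic at 37 °C under 5% CO2. Seeded at 1 × 10^4 cells/mL and preincubated 24 h. Sample added, then incubated 72 h. MTT (1 mg/mL saline) added for 3 h. Supernatant discarded, formazan dissolved in DMSO, absorbance read for IC50. Adriamycin was the positive control.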
(In general: Formazan colour is commonly taken as a measure of viable cells.)

On to `C#C[C@H](O)/C=C/CCCCCCCCC/C=C\CCCCCCCCC/C=C/[C@@H](O)C#C`, for which the IC50 (in general, the concentration that gives 50% inhibition) was found to be 500 nM. The same measure for `C#C[C@H](O)/C=C/CCCCCCCCC/C=C\CCCCCCCCCCC/C=C/[C@@H](O)C#C`: 260 nM; for `C#C[C@H](O)/C=C/CCCCC/C=C\CCCC/C=C\CCCCCCCCC/C=C/[C@@H](O)C#C`: 260 nM. `C#C[C@H](O)/C=C/CCCCCCC/C=C\CCCC/C=C\CCCCCCCCC/C=C/[C@@H](O)C#C` came in with an IC50 of 100 nM. `C#C[C@H](O)/C=C/CCCCCCCCC/C=C\CCCC/C=C\CCCCCCCCC/C=C/[C@@H](O)C#C` registered an IC50 of 80 nM. As for `C#C/C=C\[C@@H](O)CCCCCCCCCCC/C=C\CCCCCCCCC/C=C/[C@@H](O)C#C`, half-maximal inhibition (IC50) required 340 nM.

For the molecule `COc1cccc2c1C(=O)c1c(O)c3c(c(O)c1C2=O)C[C@@](O)(C(=O)CO)C[C@@H]3O[C@H]1C[C@H](N)[C@H](O)[C@H](C)O1` [DOXORUBICIN], the IC50 amounted to 1640 nM.
